Bioassay records deposited in PubChem BioAssay by Johns Hopkins Ion Channel Center.
Most compounds without a hit are left out; they make up all but 3.5% or so of the library.
MrgX1 antag: antagonists of human MrgX1 receptor | AID 588676 | MRGX1-HEK293 calcium flux, Fluo-4, BAM8-22 antagonism; hits give low values | Q96LB2 | B-score at 10 µM | 1.3% of 310,000 active;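 active means calcium-response B-score plate-corrected more than 3 library SD below zero, starting fluorescence within 5 deviations, no agonist response on first addition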;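 further: peak minus trough fluorescence over baseline after final BAM8-22 challenge near maximal dose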
Target sequence (Q96LB2 whole entry, looked up): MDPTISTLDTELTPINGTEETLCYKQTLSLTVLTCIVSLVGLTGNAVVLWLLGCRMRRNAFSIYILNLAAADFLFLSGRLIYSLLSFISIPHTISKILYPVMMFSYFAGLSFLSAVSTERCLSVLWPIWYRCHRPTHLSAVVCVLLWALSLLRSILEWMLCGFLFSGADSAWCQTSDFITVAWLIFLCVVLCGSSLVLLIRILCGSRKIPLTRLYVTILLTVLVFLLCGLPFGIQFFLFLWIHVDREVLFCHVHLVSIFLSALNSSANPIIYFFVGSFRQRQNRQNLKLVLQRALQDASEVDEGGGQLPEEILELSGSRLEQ
MrgX1 PAM: human MrgX1 positive allosteric modulation, primary screen; MrgX1-HEK293, Fluo-4 calcium flux, FDSS; hits give high values; B-score at 10 µM; 0.63% of 310,000 active;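 active means plate-corrected calcium response at least 3 library SD above typical, normal starting fluorescence, not activating the receptor alone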;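 further: compound read alongside a low EC10 to EC30 dose of BAM8-22 agonist; peak minus trough fluorescence over baseline measured at the second addition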
MrgX1 agonist: activates human MrgX1 receptor signaling; MrgX1-HEK293 cells, Fluo-4 calcium fluorescence, agonist mode; hits give high values; B-score at 10 µM; Q96LB2; 0.44% of 310,000 active;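 active means calcium response B-score plate-corrected fluorescence ratio at least 3 library SD, with starting fluorescence B-score inside 5 SD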
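Test system: HEK293 cells stably expressing human MrgX1 receptor; amount: 15,000 cells per well; doses: compound delivered in addition one of three; times: overnight plating before 1 h dye loading; detection: Fluo-4 NW calcium-flux fluorescence, kinetic read; read-out basis: B-scored fluorescence response ratio; controls: positive and negative controls per plate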
RGS4 inh: inhibitors of human RGS4; P49798; HEK293 M3R/RGS4 inducible, Fluo-4 calcium flux; hits give high values; triggered by carbachol at its EC20; B-score at 10 µM; 0.45% of 310,000 active; AID 463165;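 active means B-score, a plate-corrected calcium signal, over three deviations above library mean, with baseline fluorescence within five deviations of library mean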;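 further: RGS4 expression induced by doxycycline in cells with stable M3 receptor; B-score is computed from the integrated fluorescence ratio over baseline after carbachol; higher B-score means a larger calcium signal and so more RGS4 inhibition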
Target sequence (P49798 whole entry, looked up): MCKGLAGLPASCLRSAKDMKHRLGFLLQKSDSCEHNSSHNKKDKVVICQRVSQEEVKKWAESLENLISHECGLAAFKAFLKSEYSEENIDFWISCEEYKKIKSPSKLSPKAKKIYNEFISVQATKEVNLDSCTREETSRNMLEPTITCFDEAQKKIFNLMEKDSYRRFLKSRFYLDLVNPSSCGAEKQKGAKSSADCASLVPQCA
RGS4 act: potentiators or activators of RGS4. HEK293 M3R/inducible RGS4, carbachol calcium flux Fluo4; hits give low values. B-score at 10 µM. 0.92% of 310,000 active;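 active means B-score of the integrated calcium signal more than 4 SD below the library mean, with starting fluorescence not abnormally high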;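 further: negative B-score means reduced calcium response which marks RGS4 activation or potentiation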
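Reagent: ECmax carbachol challenge; Test system: M3R-expressing HEK293 line, RGS4 induced by doxycycline; Schedule: overnight RGS4 induction, 30 min dye load 37 °C, 20 min compound RT; Detection: calcium dye Fluo4 fluorescence; Read-out: Agonist-evoked peak-minus-minimum fluorescence over baseline, integrated ratio, B score.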
RGS4 inh valid: validation of RGS4 inhibitors. shares compounds with RGS4 inh. HEK293 M3R/RGS4, carbachol calcium Fluo-4 fluorescence; carbachol added at its EC20; 0 = buffer wells, 100 = carbachol control. calcium response, % at 10 µM. 65% of 1,700 active. AID 492999;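 active means duplicate-averaged calcium response above the buffer-only control mean plus 5 SD of those controls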;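 further: integrated fluorescence ratio F max minus min over baseline F0; higher response in RGS4-induced cells means RGS4 inhibition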
M3R Ca ctr: non-induced cell nonspecific activity of RGS4 inhibitors; 20% of 1,900 active; AID 493000; HEK293 M3R non-induced, carbachol calcium Fluo-4; submaximal (EC20) carbachol stimulus; buffer wells 0%, carbachol control wells 100%; shares compounds with RGS4 inh; activity (percent), % at 10 µM; call rule not given here;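 further: RGS4 induction absent so cells express M3R without RGS4; higher means more calcium signal and flags a non-specific hit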
RGS4 inh ctr2: second RGS4 inhibitor counter-screen in uninduced cells lacking carbachol. 22% of 1,900 active. AID 493001. HEK293 M3R/RGS4 non-induced, Fluo-4 calcium, no carbachol; normalised: buffer wells 0%, carbachol wells 100%. shares compounds with RGS4 inh. calcium response (agonist-mode artifact), % at 10 µM;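 active means duplicate-averaged calcium rise in uninduced cells above buffer wells' mean plus 5 SD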
MrgX1 ag confirm: human MrgX1 agonism, re-confirmation screen. activation, % at 10 µM. 78% of 600 active. MrgX1-HEK293, Fluo-4 calcium fluorescence, FDSS. shares compounds with MrgX1 agonist;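 active means calcium signal rise, corrected for plate position, at least 3 library SD high, with starting brightness within 5 such deviations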
HEK293 Ca flux: activity in parental HEK293 cells lacking MrgX1; Fluo-4 calcium fluorescence, FDSS; 2% of 4,000 active; AID 624111; fluorescence ratio F(max-min)/F0 at 10 µM; shares compounds with MrgX1 antag;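 active means duplicate-averaged calcium fluorescence ratio at least three times the standard deviation of buffer wells, a nonspecific response in parental cells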
HEK293 Ca counter: activity in parental HEK293 cells without MrgX1 | shares compounds with MrgX1 antag | fluorescence ratio F(max-min)/F0 at 10 µM | parental HEK293 calcium flux, Fluo-4 fluorescence ratio; hits give high values | 0.4% of 4,000 active;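 active means calcium fluorescence ratio, averaged over duplicates, at least 3 SD of the buffer-well ratio, meaning a nonspecific response in receptor-free cells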;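 further: untransfected parental HEK293 lacking MrgX1 used as counterscreen for MrgX1 allosteric activators; fluorescence change taken during the second addition on a kinetic imager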
HEK293 Ca cntr2: MrgX1 activator counter-screen hit in parental HEK293 cells; shares compounds with MrgX1 antag; 8.7% of 4,000 active; fluorescence ratio F(max-min)/F0 at 10 µM; AID 624115; Fluo-4 calcium fluorescence (FDSS); hits give high values;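 active means calcium fluorescence ratio at least three times the spread of buffer wells, meaning a non-specific response in parental cells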
Hits are given with their value; . = inactive; / = not tested or not shown; ! = repeats disagree.

SMILES	MrgX1 antag	MrgX1 PAM	MrgX1 agonist	RGS4 inh	RGS4 act	RGS4 inh valid	M3R Ca ctr	RGS4 inh ctr2	others
O=c1[nH]c(=O)n(CCC2=CCCCC2)c(O)c1/C=N/Nc1cccc2ccccc12	.	.	.	5.7	.	9.0%	.	.
O=S1(=O)N(CCN2CC=C(c3c[nH]c4cc(F)ccc34)CC2)c2cccc3c2N1CCC3	.	.	.	/	/	/	/	/
COc1ccc(CN2C(=O)NC(=O)/C(=C\c3ccco3)C2=O)cc1	.	.	.	.	.	/	/	/
C/C1=C\[C@@H](C)C/C=C/[C@H]2[C@@H]3O[C@]3(C)[C@@H](C)[C@H]3[C@H](Cc4c[nH]c5ccccc45)NC(=O)[C@]32C(=O)/C=C/C(=O)[C@@H]1O	.	10.7	.	11.4	.	46.5%	.	17.5%
CC(=NC(C)c1ccccc1)c1c(O)[nH]c(=O)[nH]c1=O (stereo not drawn)	.	.	.	.	.	/	/	/
Cc1ccc(N2C(=O)NC(=O)/C(=C/c3cnn(-c4ccc(C)cc4)c3)C2=O)cc1	.	.	.	4.8	.	10%	.	.
Cc1ccc(-c2nc3ccccc3c(=O)n2-c2cc(C)ccn2)cc1	.	.	.	.	.	/	/	/
COc1cc(/C=C(/C)[N+](=O)[O-])ccc1OCc1ccccc1Cl	.	.	.	31.3	.	10.5%	.	38.5%
CN1CC(C(=O)c2cccs2)C(c2ccc(Cl)cc2)C1 (stereo not drawn)	.	.	.	.	.	/	/	/
CCC(=NCc1ccco1)c1c(O)n(-c2ccc(Cl)cc2)c(=O)[nH]c1=O	.	.	.	.	.	/	/	/
CCN1C(=O)C(=Cc2ccc(C)s2)C(=O)N(CC)C1=S	.	.	.	.	.	/	/	/
C#CCOC(=O)C1=CCCN(C)C1	.	.	89.9	/	/	/	/	/	MrgX1 ag confirm=281.1%;HEK293 Ca flux=.;HEK293 Ca counter=.;HEK293 Ca cntr2=54.2
COc1ccc(-n2c(/C=C/c3ccc(O)c(OC)c3)nc3ccccc3c2=O)cc1	.	.	.	.	.	/	/	/
CC(=O)OCC[N+](C)(C)C	.	.	134	.	-7.55!	/	/	/	MrgX1 ag confirm=557.5%;HEK293 Ca flux=.;HEK293 Ca counter=.;HEK293 Ca cntr2=108
CC(C)(C)C(=O)Nc1ccc(S(=O)(=O)N2CC3CC(C2)c2cccc(=O)n2C3)cc1 (stereo not drawn)	.	.	.	.	.	/	/	/
CC(C)(C#CC(=O)O)OOC(c1ccccc1)(c1ccccc1)c1ccccc1	.	.	.	.	.	/	/	/
COc1nc(C)nc(NC(=O)NS(=O)(=O)c2ccccc2Cl)n1	.	.	.	.	.	/	/	/
ON1C2CCCCC2N(O)C1c1ccccc1 (stereo not drawn)	.	.	.	.	.	/	/	/
C=CCn1c(O)c(/C=N/NC(=O)CCCC)c(=O)[nH]c1=S	.	.	.	.	.	/	/	/
COc1ccc(OC)c(N2C(=O)NC(=O)/C(=C\c3ccc([N+](=O)[O-])s3)C2=O)c1	.	.	.	8	.	18%	.	.
O=C(N/N=C1/CN2CCC1CC2)c1cccc(O)c1	.	.	.	.	.	/	/	/
CN1C(=O)C(=Cc2ccc(-c3cccc(Cl)c3)o2)C(=O)N(C)C1=O	.	.	.	5	.	22%	34%	52%
Nc1c(C(=O)NCc2ccco2)c2nc3ccccc3nc2n1CCN1CCOCC1	.	.	.	5.33	.	13.5%	42.5%	15.5%
O=C1NC(=O)N(Cc2ccc(F)cc2)C(=O)/C1=C\C=C\c1ccco1	.	8.3	.	12	.	10%	.	12%
Cn1cccc1/C=C1\C(=O)NC(=O)N(Cc2ccccc2)C1=O	.	.	.	.	.	/	/	/
SMILES	MrgX1 antag	MrgX1 PAM	MrgX1 agonist	RGS4 inh	RGS4 act	RGS4 inh valid	M3R Ca ctr	RGS4 inh ctr2	others
OCC[N+]12CCC(CC1)C(C(O)(c1ccccc1)c1ccccc1)C2 (stereo not drawn)	.	.	.	.	.	/	/	/
CCC(=NCCCN(C)C)c1c(O)n(-c2ccc(OC)cc2)c(=O)[nH]c1=O	.	.	.	.	.	/	/	/
COC(=O)C1=C(c2cc3ccccc3s2)C[C@@H]2CC[C@H]1N2C(=O)N1CCC(C)CC1	.	.	.	.	.	/	/	/
Cc1ccc(/C=C2/C(=O)NC(=O)N(CCc3ccc(F)cc3)C2=O)o1	.	.	.	.	.	.	.	.
CCOC(=O)c1c(C=O)c2ccccc2n1Cc1ccccc1F	.	.	.	.	.	/	/	/
COc1ccc(Cn2c(O)c(/C=N/NC(=O)c3ccccc3)c(=O)[nH]c2=O)cc1	.	.	.	.	.	/	.	9.5%
CCC(C)N1C(=O)NC(=O)C2(Cc3c(ccc4ccccc34)N(C)C2)C1=O (stereo not drawn)	.	.	33.5	.	.	/	/	/	MrgX1 ag confirm=.;HEK293 Ca flux=.;HEK293 Ca counter=.;HEK293 Ca cntr2=.
C[C@]12CC3CC(N)(C1)C[C@@](C)(C3)C2	.	.	.	.	.	/	/	/
C[N+]1(C)C2CC(OC(=O)C(CO)c3ccccc3)CC1C1OC12 (stereo not drawn)	.	.	.	/	/	/	/	/
COc1ccc(Cn2c(O)c(/C=N/NC(=O)c3ccccc3O)c(=O)[nH]c2=O)cc1	.	.	.	.	.	/	.	.
O=C(CCCN1CCC2(CC1)C(=O)NCN2c1ccccc1)c1ccc(F)cc1	.	.	76.4	.	.	/	/	/	MrgX1 ag confirm=542.2%;HEK293 Ca flux=.;HEK293 Ca counter=.;HEK293 Ca cntr2=99.1
C=CCn1c(O)c(C(C)=NCCN2CCOCC2)c(=O)[nH]c1=O	.	.	.	.	.	/	/	/
C=C1C(=O)O[C@@H]2C[C@@H](C)[C@@H]3C=CC(=O)[C@@]3(C)[C@@H](O)[C@H]12	.	.	.	5.18	.	35.0%	.	.
CC1=CC2/C=C(\C)CCC(O)C(O)/C=C/C(=O)C23C(=O)NC(CC(C)C)C3C1C (stereo not drawn)	.	.	.	.	.	/	/	/
